Reference: ChEMBL document CHEMBL1141149, “Novel fluorinated prodrugs for activation by carboxypeptidase G2 showing good in vivo antitumor activity in gene-directed enzyme prodrug therapy” (J Med Chem, 2005)

Experiments:
[1] = Chemical half life period as substrates of CPG2 was determined; assay type: ADME
Summary of the method: (§1)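 Compounds diluted from 10 mM DMSO stocks to 100 μM final in CPG2 assay buffer (100 mM Tris-HCl pH 7.3, 260 μM ZnCl2), no enzyme. Remaining parent measured over time by repeat isocratic reverse-phase HPLC injections (10 mM ammonium acetate pH 5.0/methanol), UV at λmax. Half-life from one-phase exponential decay fit (max 1, min 0).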

[2] = Cytotoxicity against MDA MB361 cell line MDA MB 361 expressing beta-galactosidase done for 1 h with compound dissolved in DMSO; assay type: functional, cell-based; conditions: Homo sapiens, MDA-MB-361, 1 h
Summary of the method: (§2)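 Stably transfected MDA MB 361 lines (β-gal, cytoplasmic CPG2, or surface-tethered stCPG2(Q)3) in DMEM/10% FBS, confluent 6-well monolayers. Prodrug series 1 h, then equal concentration fresh solution added, 20 h more. Cells reseeded 2×10^3/well, grown 5 days; SRB staining, A540. IC50 by four-parameter logistic fit of % control growth.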

[3] = biological target: T1, Carboxypeptidase G2 (Pseudomonas aeruginosa (strain ATCC 15692 / PAO1 / 1C / PRS 101 / LMG12228)) (UniProt Q9I056); assay: Kcat against carboxypeptidase G2 in inhibitory kinetic assay
T1 sequence (whole entry): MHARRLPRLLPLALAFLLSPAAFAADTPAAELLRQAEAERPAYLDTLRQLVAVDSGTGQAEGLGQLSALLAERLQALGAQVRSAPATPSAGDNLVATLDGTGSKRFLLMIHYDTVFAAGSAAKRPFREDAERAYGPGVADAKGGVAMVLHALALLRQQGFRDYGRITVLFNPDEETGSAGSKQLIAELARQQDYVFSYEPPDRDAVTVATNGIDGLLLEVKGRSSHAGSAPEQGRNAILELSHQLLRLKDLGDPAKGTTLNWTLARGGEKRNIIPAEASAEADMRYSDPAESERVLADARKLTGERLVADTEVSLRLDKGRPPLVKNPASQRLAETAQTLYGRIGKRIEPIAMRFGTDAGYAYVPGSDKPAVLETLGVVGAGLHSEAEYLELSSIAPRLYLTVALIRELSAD
Summary of the method: (§3)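 Prodrug 0.2–50 μM (25 concentrations) in CPG2 assay buffer (100 mM Tris-HCl pH 7.3, 260 μM ZnCl2) at 37 °C, ±50 mU CPG2. Absorbance change at wavelength of maximal prodrug/drug difference followed 1 min, non-enzymic change subtracted, converted to substrate loss. Km and kcat from Michaelis–Menten nonlinear fit.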

[4] = Cytotoxicity aganist MDA MB361 cell line MDA MB 361 expressing carboxypeptidase G2 done for 1 hr with compound dissolved in DMSO; assay type: functional, cell-based; conditions: Homo sapiens, MDA-MB-361, 1 h; summary of the method: as §2
[5] = Ratio of IC50 of LacZ cell line to CPG2-expressing cell line; assay type: functional, Homo sapiens
Summary of the method: (§4)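 Selectivity ratio: IC50 in β-gal (LacZ) control MDA MB 361 cells divided by IC50 in CPG2- or stCPG2(Q)3-expressing cells, both from 1 h + 20 h exposure, 5-day regrowth SRB assay.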

[6] = Ratio of IC50 of LacZ cell line to stCPG2(Q)3-expressing cell line; assay type: functional, Homo sapiens; summary of the method: as §4
[7] = Half life period was determined; assay type: ADME; conditions: rat; summary of the method: as §1
[8] = Cytotoxicity aganist MDA MB361 cell line MDA MB 361 expressing stCPG2(Q)3 done for 1 hr with compound dissolved in DMSO; assay type: functional, cell-based; conditions: Homo sapiens, MDA-MB-361, 1 h; summary of the method: as §2
[9] = compound: O=C(O)CC[C@H](NC(=O)c1cc(F)c(N(CCI)CCI)c(F)c1)C(=O)O; assay: (§5) Km against carboxypeptidase G2 in inhibitory kinetic assay; conditions: Pseudomonas; summary of the method: as §3
[10] = compound: CS(=O)(=O)OCCN(CCCl)c1ccc(C(=O)N[C@@H](CCC(=O)O)C(=O)O)cc1; assay: as §5; conditions: Pseudomonas; summary of the method: as §3
[11] = compound: O=C(O)CC[C@H](NC(=O)c1cc(F)c(N(CCCl)CCCl)c(F)c1F)C(=O)O; assay: as §5; conditions: Pseudomonas; summary of the method: as §3
[12] = compound: O=C(O)CC[C@H](NC(=O)c1cc(F)c(N(CCBr)CCBr)c(F)c1F)C(=O)O; assay: as §5; conditions: Pseudomonas; summary of the method: as §3
[13] = compound: O=C(O)CC[C@H](NC(=O)c1cc(F)c(N(CCBr)CCBr)c(F)c1)C(=O)O; assay: as §5; conditions: Pseudomonas; summary of the method: as §3
[14] = compound: O=C(O)CC[C@H](NC(=O)c1cc(F)c(N(CCI)CCI)c(F)c1F)C(=O)O; assay: as §5; conditions: Pseudomonas; summary of the method: as §3
[15] = compound: O=C(O)CC[C@H](NC(=O)c1cc(F)c(N(CCCl)CCCl)c(F)c1)C(=O)O; assay: as §5; conditions: Pseudomonas; summary of the method: as §3

Molecule | half-life [1] [min] | IC50 [2] [mM] | K cat [3] | IC50 [4] [µM] | Differential [5] | Differential [6] | half-life [7] [min] | IC50 [8] [µM] | Km [9] [µM] | Km [10] [µM] | Km [11] [µM] | Km [12] [µM] | Km [13] [µM] | Km [14] [µM] | Km [15] [µM]
O=C(O)CC[C@H](NC(=O)c1cc(F)c(N(CCBr)CCBr)c(F)c1)C(=O)O | 5.5 | > 4 | 827 1/S | 53 | >75 | >280 | < 5 | 14 | – | – | – | – | – | – | –
O=C(O)CC[C@H](NC(=O)c1cc(F)c(N(CCCl)CCCl)c(F)c1F)C(=O)O | 1300 | > 4 | 1150 1/S | 73 | >55 | >87 | 360 | 46 | – | – | – | – | – | – | –
CS(=O)(=O)OCCN(CCCl)c1ccc(C(=O)O)cc1 | 30 | – | – | – | – | – | – | – | – | – | – | – | – | – | –
O=C(O)CC[C@H](NC(=O)c1cc(F)c(N(CCCl)CCCl)c(F)c1)C(=O)O | 294 | > 4 | 732 1/S | 42 | >95 | >150 | 90 | 26 | – | – | – | – | – | – | –
O=C(O)CC[C@H](NC(=O)c1cc(F)c(N(CCBr)CCBr)c(F)c1F)C(=O)O | 22.9 | > 4 | 825 1/S | 82 | >49 | >80 | 9 | 50 | – | – | – | – | – | – | –
O=C(O)CC[C@H](NC(=O)c1c(F)c(F)c(N(CCCl)CCCl)c(F)c1F)C(=O)O | 4940 | > 4 | 0 1/S | > 4000 | – | – | – | > 4000 | – | – | – | – | – | – | –
O=C(O)CC[C@H](NC(=O)c1cc(F)c(N(CCI)CCI)c(F)c1F)C(=O)O | 37.3 | > 4 | 220 1/S | 671 | >6 | >23 | 360 | 173 | – | – | – | – | – | – | –
CS(=O)(=O)OCCN(CCCl)c1ccc(C(=O)N[C@@H](CCC(=O)O)C(=O)O)cc1 | – | 3.13 | 583 1/S | 1880 | – | 19 | – | 165 | – | – | – | – | – | – | –
O=C(O)CC[C@H](NC(=O)c1c(F)c(F)c(N(CCI)CCI)c(F)c1F)C(=O)O | 120 | > 4 | 0 1/S | > 4000 | – | – | – | > 4000 | – | – | – | – | – | – | –
O=C(O)CC[C@H](NC(=O)c1cc(F)c(N(CCI)CCI)c(F)c1)C(=O)O | 9 | 3.3 | 1150 1/S | 39 | 86 | 127 | < 5 | 26 | – | – | – | – | – | – | –
Carboxypeptidase G2 (Pseudomonas aeruginosa (strain ATCC 15692 / PAO1 / 1C / PRS 101 / LMG12228)), Q9I056 (protein) MHARRLPRLLPLALAFLLSPAAFAADTPAAELLRQAEAERPAYLDTLRQLVAVDSGTGQAEGLGQLSALLAERLQALGAQVRSAPATPSAGDNLVATLDGTGSKRFLLMIHYDTVFAAGSAAKRPFREDAERAYGPGVADAKGGVAMVLHALALLRQQGFRDYGRITVLFNPDEETGSAGSKQLIAELARQQDYVFSYEPPDRDAVTVATNGIDGLLLEVKGRSSHAGSAPEQGRNAILELSHQLLRLKDLGDPAKGTTLNWTLARGGEKRNIIPAEASAEADMRYSDPAESERVLADARKLTGERLVADTEVSLRLDKGRPPLVKNPASQRLAETAQTLYGRIGKRIEPIAMRFGTDAGYAYVPGSDKPAVLETLGVVGAGLHSEAEYLELSSIAPRLYLTVALIRELSAD | – | – | – | – | – | – | – | – | 1.74 | 3.4 | 2.6 | 1.1 | 1.18 | 2.8 | 1.71
